Assay results reported in ChEMBL document CHEMBL5705886, “GSK1070916, a potent Aurora B/C kinase inhibitor with broad antitumor activity in tissue culture cells and human tumor xenograft models” (Mol Cancer Ther, 2009).
Activity calls are given as the source filed them. The calls are words filed in the database; no cut-off is given here.

Legend:
SU-DHL-5 = experiment: Antiproliferative activity against human SU-DHL-5 cells assessed as inhibition of cell viability measured for 6 to 7 days by cell titer glo assay; type: functional, cell-based
How it was run: (§1)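 Cells seeded in recommended growth medium, held overnight at 37°C in 5% CO2, then exposed to serial dilutions of inhibitor for 6–7 d. A time-zero plate was read with CellTiter-Glo at dosing. Luminescent viability read at the end. No-cell wells subtracted as background, data expressed as percent of DMSO control.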

CRO-AP2 = experiment: Antiproliferative activity against human CRO-AP2 cells assessed as inhibition of cell viability measured for 6 to 7 days by cell titer glo assay; type: functional, cell-based
How it was run: (§2)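 Tumor lines plated in recommended growth media, overnight at 37°C, 5% CO2, then given serial dilutions; a T=0 plate read with CellTiter-Glo at dosing. After 6–7 d of exposure, viability read by CellTiter-Glo luminescence. No-cell wells subtracted, data expressed as % of DMSO control.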

DU-145 = experiment: Antiproliferative activity against human DU-145 cells assessed as inhibition of cell viability measured for 6 to 7 days by cell titer glo assay; type: functional, cell-based
How it was run: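 Cells plated in recommended growth medium, held overnight at 37°C in 5% CO2, then given serial dilutions of inhibitor; a T=0 set read with CellTiter-Glo at dosing. Luminescent viability read after 6–7 d exposure.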

DG-75 = experiment: Antiproliferative activity against human DG-75 cells assessed as inhibition of cell viability measured for 6 to 7 days by cell titer glo assay; type: functional, cell-based; how it was run: as §2
BXPC-3 = experiment: Antiproliferative activity against human BXPC-3 cells assessed as inhibition of cell viability measured for 6 to 7 days by cell titer glo assay; type: functional, cell-based; how it was run: as §2
RCK8 = experiment: Antiproliferative activity against human RCK8 cells assessed as inhibition of cell viability measured for 6 to 7 days by cell titer glo assay; type: functional, cell-based; how it was run: as §1
T47D = experiment: Antiproliferative activity against human T47D cells assessed as inhibition of cell viability measured for 6 to 7 days by cell titer glo assay; type: functional, cell-based; how it was run: as §1
SR = experiment: Antiproliferative activity against human SR cells assessed as inhibition of cell viability measured for 6 to 7 days by cell titer glo assay; type: functional, cell-based; how it was run: as §1
EB-3 = experiment: Antiproliferative activity against human EB-3 cells assessed as inhibition of cell viability measured for 6 to 7 days by cell titer glo assay; type: functional, cell-based; how it was run: as §2
RPMI-8226 = experiment: Antiproliferative activity against human RPMI-8226 cells assessed as inhibition of cell viability measured for 6 to 7 days by cell titer glo assay; type: functional, cell-based; how it was run: as §1
COLO 201 = experiment: Antiproliferative activity against human COLO201 cells assessed as inhibition of cell viability measured for 6 to 7 days by cell titer glo assay; type: functional, cell-based; how it was run: as §2
MOLT-4 = experiment: Antiproliferative activity against human MOLT-4 cells assessed as inhibition of cell viability measured for 6 to 7 days by cell titer glo assay; type: functional, cell-based
How it was run: (§3)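 Cells seeded in recommended growth medium, incubated overnight at 37°C in 5% CO2, then exposed to serial dilutions of inhibitor for 6–7 d. A parallel plate was read with CellTiter-Glo at compound addition as a T=0 value. The luminescent viability readout had no-cell background subtracted and was expressed as % of DMSO control.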

MCF7 = experiment: Antiproliferative activity against human MCF7 cells assessed as inhibition of cell viability measured for 6 to 7 days by cell titer glo assay; type: functional, cell-based; how it was run: as §3
OVCAR-8 = experiment: Antiproliferative activity against human OVCAR-8 cells assessed as inhibition of cell viability measured for 6 to 7 days by cell titer glo assay; type: functional, cell-based; how it was run: as §1
[1] = Antiproliferative activity against human F-36P cells assessed as inhibition of cell viability measured for 6 to 7 days by cell titer glo assay; type: functional, cell-based; how it was run: as §2
CCRF-SB = experiment: Antiproliferative activity against human CCRF-SB cells assessed as inhibition of cell viability measured for 6 to 7 days by cell titer glo assay; type: functional, cell-based; how it was run: as §2
[2] = Toxicity in SCID nude mouse xenografted with human K562 cells assessed as body weight loss at 100 mg/kg, ip administered once daily for 5 consecutive days with 2 days off scheduled for 3 cycles measured upto 60 days; type: organism-based; settings: in vivo, 1440 h, time < 60 day
SW-620 = experiment: Antiproliferative activity against human SW620 cells assessed as inhibition of cell viability measured for 6 to 7 days by cell titer glo assay; type: functional, cell-based; how it was run: as §1
A498 = experiment: Antiproliferative activity against human A498 cells assessed as inhibition of cell viability measured for 6 to 7 days by cell titer glo assay; type: functional, cell-based; how it was run: as §2
RKO = experiment: Antiproliferative activity against human RKO cells assessed as inhibition of cell viability measured for 6 to 7 days by cell titer glo assay; type: functional, cell-based; how it was run: as §1
[3] = Toxicity in SCID nude mouse xenografted with human A549 cells assessed as body weight loss at 25 to 100 mg/kg, ip administered once daily for 5 consecutive days with 2 days off scheduled for 3 cycles measured upto 60 days relative to control; type: organism-based; settings: in vivo, 1440 h, dose 25-100 mg/kg, time < 60 day
A2780 = experiment: Antiproliferative activity against human A2780 cells assessed as inhibition of cell viability measured for 6 to 7 days by cell titer glo assay; type: functional, cell-based; how it was run: as §2
HCT-116 = experiment: In vivo inhibition of Aurora B in human HCT-116 cells xenografted in athymic nude mouse assessed as inhibition of HH3-S10 phosphorylation administered as single ip dose incubated for 0.5 to 72 hrs; type: functional, organism-based; settings: dose 25-100 mg/kg, time 0.5-72 hrs
[4] = Toxicity in SCID nude mouse xenografted with human K562 cells assessed as drug tolerance at 100 mg/kg, ip administered once daily for 5 consecutive days with 2 days off scheduled for 3 cycles measured upto 60 days; type: organism-based; settings: in vivo, 1440 h, time < 60 day
[5] = Antiproliferative activity against human EM-3 cells assessed as inhibition of cell viability measured for 6 to 7 days by cell titer glo assay; type: functional, cell-based; how it was run: as §2
DLD-1 = experiment: Antiproliferative activity against human DLD-1 cells assessed as inhibition of cell viability measured for 6 to 7 days by cell titer glo assay; type: functional, cell-based; how it was run: as §2
NB-4 = experiment: Antiproliferative activity against human NB4 cells assessed as inhibition of cell viability measured for 6 to 7 days by cell titer glo assay; type: functional, cell-based; how it was run: as §3
GA-10 = experiment: Antiproliferative activity against human GA-10 cells assessed as inhibition of cell viability measured for 6 to 7 days by cell titer glo assay; type: functional, cell-based; how it was run: as §2
HL-60 = experiment: Antitumor activity in human HL-60 cells xenografted in SCID mouse assessed as reduction in tumor growth at 100 mg/kg, ip administered once daily for 5 consecutive days with 2 days off scheduled for 2 cycles measured upto 60 days; type: functional, organism-based; settings: time 60.0 day
OVCAR-4 = experiment: Antiproliferative activity against human OVCAR-4 cells assessed as inhibition of cell viability measured for 6 to 7 days by cell titer glo assay; type: functional, cell-based; how it was run: as §1
U2OS = experiment: Antiproliferative activity against human U2OS cells assessed as inhibition of cell viability measured for 6 to 7 days by cell titer glo assay; type: functional, cell-based
NAMALVA = experiment: Antiproliferative activity against human NAMALWA cells assessed as inhibition of cell viability measured for 6 to 7 days by cell titer glo assay; type: functional, cell-based; how it was run: as §3
HT = experiment: Antiproliferative activity against human HT cells assessed as inhibition of cell viability measured for 6 to 7 days by cell titer glo assay; type: functional, cell-based; how it was run: as §3

CCn1cc(-c2ccnc3[nH]c(-c4cccc(CN(C)C)c4)cc23)c(-c2ccc(NC(=O)N(C)C)cc2)n1 [GSK-1070916]
EC50 (SU-DHL-5): 5 nM
EC50 (CRO-AP2): 3 nM
EC50 (DU-145): 15 nM
EC50 (DG-75): 18 nM
EC50 (BXPC-3): 3 nM
EC50 (RCK8): 38 nM
EC50 (T47D): 13 nM
EC50 (SR): 3 nM
EC50 (EB-3): 7 nM
EC50 (RPMI-8226): 11 nM
EC50 (COLO 201): 2 nM
EC50 (MOLT-4): 3 nM
EC50 (MCF7): 13 nM
EC50 (OVCAR-8): 30 nM
EC50 [1]: 10 nM
EC50 (CCRF-SB): 2 nM
Activity [2]: Toxic
EC50 (SW-620): 8 nM
EC50 (A498): 33 nM
EC50 (RKO): 7 nM
Activity [3]: < 15%
EC50 (A2780): 5 nM
Activity (HCT-116): Dose-Dependent Effect
Activity [4]: Toxic
EC50 [5]: 4 nM
EC50 (DLD-1): 28 nM
EC50 (NB-4): 11 nM
EC50 (GA-10): 4 nM
Activity (HL-60): Active
EC50 (OVCAR-4): 11 nM
EC50 (U2OS): 34 nM
EC50 (NAMALVA): 6 nM
EC50 (HT): 7 nM
